Laboratory results published in publication PMC9420430 (Current Research in Immunology, 2022).
Like-named read-outs stand apart in the source and are kept apart here.

Experiments:
HLA-A*02:01 [1] = target: T1, HLA-A*02:01 (Homo sapiens, UniProt P04439, D140Y/D185E/D98H/E176V/E277Q/G131W/G231S/I119V/I121R/I166T/I218V/L300P/L318F/N151K/N90K/P208A/P217A/Q86G/Q94H/R138H/R169H/T345S); assay type: binding; conditions: for peptide exchange (in words): NA9 for NV9-FITC on A2, 25 °C
A2/NA9 = experiment: Thermal stability by nanoscale differential scanning fluorimetry, A2/NA9; design: species or system human; conditions: for destabilization of A2 complex (in words): ethanediol, 20% DMSO, Table S5
In short: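 Refolded, SEC-purified HLA-A2/peptide complex, 4 µM in citrate-phosphate buffer pH 7.6 (187.3 mM Na₂HPO₄, 6.35 mM citric acid). Mixed 1:1 with solvent or dipeptide at 2x test concentration in the same buffer, giving 2 µM complex. nanoDSF in capillaries: ex 280 nm, em 330 and 350 nm, ramp 1.0 °C/min from 15 or 20 °C to 80 °C.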

HLA-A*24:02 = HLA-A*24:02 (Homo sapiens, UniProt P04439, D101N/D140Y/D185E/E176V/E190D/F33S/G103R/G107R/I119L/I121M/I306V/K335N/L105A/L180Q/L300P/N151K/N90K/Q86E/Q94H/R106L/R138H/R89G/T104I/T345S/V100E/W191G/Y123F); assay type: binding; conditions: pre-bound TLn9, ethanol vs 10 mM GF, 25 °C
In short: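 Complex (300 nM final) preincubated 15 min with the test compound or 10 mM dipeptide in 50 mM HEPES, 150 mM NaCl, pH 7.5. FITC-labeled incoming peptide added at 100 nM final. Exchange followed in real time by fluorescence anisotropy (ex 494 nm, em 517 nm) at 25 °C.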

H-2K^b = H-2K^b (Mus musculus, UniProt P01901); assay type: binding, murine; conditions: pre-bound FAPGNYPAL
HLA-B*07:02 = HLA-B*07:02 (Homo sapiens, UniProt P01889); assay type: binding; conditions: pre-bound APGIRDHESA
β2m = experiment: Thermal stability by nanoscale differential scanning fluorimetry, β2m; design: species or system human
HLA-A*02:01 [2] = target: T1, HLA-A*02:01; assay type: binding
A2/IV9 = experiment: Thermal stability by nanoscale differential scanning fluorimetry, A2/IV9; design: species or system human; conditions: no reagent
[3] = target: disulfide-stabilized HLA-A*02:01 (Y84C/A139C) (Homo sapiens, UniProt P04439, D140Y/D185E/D98H/E176V/E277Q/G131W/G231S/I119V/I121R/I166T/I218V/L300P/L318F/N151K/N90K/P208A/P217A/Q86G/Q94H/R138H/R169H/T345S/A163C/Y108C); assay type: binding
[4] = target: disulfide-stabilized HLA-A*02:01 (Y84C/A139C) / beta-2 microglobulin, peptide-free (human); experiment: fluorescence polarisation
A2/NV9 = experiment: Thermal stability by nanoscale differential scanning fluorimetry, A2/NV9; design: species or system human; conditions: no reagent

## CCCO [1-propanol]
HLA-A*02:01 [1]
  peptide exchange (in words): ineffective

## CCC(C)O (stereo not shown) [2-butanol]
HLA-A*02:01 [1]
  peptide exchange (in words): ineffective

## C[S+](C)[O-] [DMSO, Dimethylsulfoxide]
A2/NA9
  destabilization of A2 complex (in words): destabilizes to an extent similar to 10% ethanol

## OCCO [EDO, 1,2-Ethanediol]
A2/NA9
  destabilization of A2 complex (in words): destabilizes A2 only slightly
HLA-A*02:01 [1]
  peptide exchange (in words): enhanced exchange only to a minor extent

## CCO [EtOH, Ethanol]
HLA-A*24:02
  peptide exchange (in words): dramatically superior to the dipeptide
H-2K^b
  peptide exchange (in words): also catalyzes exchange
HLA-B*07:02
  peptide exchange (in words): also catalyzes exchange
A2/NA9; A2/NA9, 20% ethanol vs no reagent
  ΔTm: −16.7 °C
β2m; 20% solvent, β2m alone, citrate-phosphate buffer pH 7.6, 1.0 °C/min
  Tm: 45 °C
β2m; β2m, 20% solvent vs no reagent
  ΔTm: −20.5 °C
HLA-A*02:01 [2]
  peptide exchange (in words): considerably less than that of 10 mM GM
HLA-A*02:01 [1]; 20% ethanol, 25, 32, 37 °C, less A2 available to bind the incoming peptide
  lower endpoint anisotropy with temperature increase (in words): especially dramatic
HLA-A*02:01 [1]
  peptide exchange (in words): 10% ethanol showed an acceleration similar to the dipeptide

## CO [MeOH, Methanol]
HLA-A*02:01 [1]
  peptide exchange (in words): 20% methanol was only slightly slower

## ILKEPVHGV [IV9]
A2/IV9
  Tm of complex compared to β2m alone (in words): not significantly different from those of β2m alone

## NLVPKTAMRAVATA [NA9-TAM]
[3]
  acceleration of dissociation by 20% ethanol: about six-fold

## NLVPK_(TAMRA)VATA (peptide)
[4]
  fold acceleration of dissociation by 20% ethanol (against no ethanol): 6 fold

## NLVPMVATV [NV9]
A2/NV9
  Tm of complex compared to β2m alone (in words): not significantly different from those of β2m alone
